Calls of active or inactive are those of the source. No cut-off for these calls is given here.
Legend:
[1] = biological target: Focal adhesion kinase 1 (Homo sapiens) (UniProt Q05397); test: Reduction in FAK phosphorylation in HUVEC at 2 to 10 uM after 48 hrs by Western blot analysis; type: cell-based
Summary of the method: (§1)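 HUVECs grown in RPMI 1640 with 10% FBS, 37 °C, 5% CO2; treated with no drug, 2 or 10 µM for 48 h. Lysed in RIPA with protease/phosphatase inhibitors on ice 30 min, protein by BCA, 8% SDS-PAGE, PVDF transfer, milk block, primary antibody overnight 4 °C, secondary 2 h RT; ECL detection, densitometry. Probed VEGF-R, FAK, p-FAK, SHC.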

[2] = Toxicity in nude mouse xenografted with human MCF7 cells assessed as effect on kidney morphological changes at 22.5 to 45 mg/kg/day, ip administered for 21 days by HE staining analysis; type: organism-based; settings: in vivo, 504 h
ECa-109 cell line = test: Antitumour activity against human EC109 cells assessed as cell growth inhibition measured after 72 hrs by SRB assay; type: functional, cell-based; settings: ECa-109, 72 h
Summary of the method: (§2)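 Exponentially growing cells trypsinized, seeded at 5 × 10^4 cells/mL in 96-well plates, cultured overnight, then exposed to compounds for 72 h. Cells fixed with 10% TCA 1 h, stained with SRB 15 min, dye dissolved in Tris-HCl, absorbance read; 50% growth-inhibitory concentration calculated.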

PC-3 = test: Cytotoxicity against human PC3 cells assessed as reduction in cell viability measured after 48 to 72 hrs by MTT assay; type: cell-based
Summary of the method: (§3)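 Cells seeded at 3 × 10^3 per well in 96-well plates, incubated overnight, then given fresh medium with a range of drug concentrations for 48 h or 72 h. MTT added (final 500 µg/mL) for 4 h, formazan dissolved in DMSO, absorbance at 570 nm; IC50 derived. Mean ± SD of 3 independent tests.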

[3] = Toxicity in nude mouse xenografted with human MCF7 cells assessed as effect on lung morphological changes at 22.5 to 45 mg/kg/day, ip administered for 21 days by HE staining analysis; type: organism-based; settings: in vivo, 504 h
SMMC-7721 = test: Antitumour activity against human SMMC7721 cells assessed as cell growth inhibition measured after 72 hrs by SRB assay; type: functional, cell-based; settings: SMMC-7721, 72 h; summary of the method: as §2
MCF7 [4] = test: Antimigratory activity against human MCF7 cells at 2 to 10 uM measured after 48 hrs by wound healing assay; type: functional, cell-based
Summary of the method: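 Cells seeded in 6-well plates, monolayer scratched with pipette tip, washed twice, kept in medium with 2% FBS. Gaps imaged, then drug added (0, 2 or 10 µM for HUVEC and MCF-7); gaps re-imaged after 48 h and migration rate calculated. Three independent experiments; one-way ANOVA.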

Chorioallantoic membrane = test: Antiangiogenic activity in chicken chorioallantoic membrane assessed as reduction in neovascularization at 50 ug/ml measured after 72 hrs by CAM assay; type: functional; settings: Gallus gallus
Summary of the method: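 Fertilized chicken eggs incubated 6 days at 37 °C; shell windowed and CAM treated (compounds and controls at […] as printed; saline vehicle control). Eggs re-incubated humidified; membranes fixed and harvested after 72 h. Angiogenesis scored by counting blood vessels and imaging neovascular zones; ten eggs per group.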

HEK293 = test: Cytotoxicity against human HEK293 cells measured after 48 to 72 hrs by MTT assay; type: cell-based; summary of the method: as §3
HUVEC [5] = test: Reduction in SHC expression in HUVEC at 2 to 10 uM after 48 hrs by Western blot analysis; type: functional, cell-based; settings: Homo sapiens; summary of the method: as §1
MCF7 [6] = test: Antitumour activity against human MCF7 cells xenografted in nude mouse assessed as decrease in tumour weight at 22.5 to 45 mg/kg/day, ip administered for 21 days; type: functional, organism-based
Summary of the method: (§4)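 Nude mice (male/female, 4–6 weeks) injected subcutaneously in right forelimb with 5 × 10^7 MCF-7 cells in 200 µL saline; at mean tumour 100 mm3 randomized (n = 5/group): saline 0.2 mL/day, 22.5 or 45 mg/kg/day ip for 21 days. Body weight and tumour volume (length × width²/2) every other day; tumours weighed at day 21.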

MCF7 [7] = test: Inhibition of epithelial-mesenchymal transition in human MCF7 cells assessed as decrease in vimentin expression level at 2 to 10 uM after 48 hrs by Western blot analysis; type: functional, cell-based
Summary of the method: (§5)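 MCF-7 cells in RPMI 1640 with 10% FBS, 37 °C, 5% CO2, exposed to no drug, 2 or 10 µM for 48 h. RIPA lysates, BCA quantitation, 8% SDS-PAGE, PVDF transfer, primary antibodies overnight 4 °C, secondary 2 h RT, ECL and densitometry for ZO-1, E-cadherin, N-cadherin, vimentin. Mean ± SD of 3 independent tests.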

HUVEC [8] = test: Cytotoxicity against HUVEC assessed as reduction in cell viability measured after 48 to 72 hrs by MTT assay; type: cell-based; settings: human; summary of the method: as §3
MCF7 [9] = test: Antitumour activity against human MCF7 cells xenografted in nude mouse assessed as decrease in tumour volume at 22.5 to 45 mg/kg/day, ip administered for 21 days; type: functional, organism-based; summary of the method: as §4
[10] = Solubility of the compound in water; type: physicochemical; settings: buffer
HUVEC [11] = test: Effect on FAK expression in HUVEC at 2 to 10 uM after 48 hrs by Western blot analysis; type: functional, cell-based; settings: Homo sapiens; summary of the method: as §1
MGC-803 = test: Antitumour activity against human MGC803 cells assessed as cell growth inhibition measured after 72 hrs by SRB assay; type: functional, cell-based; settings: MGC-803, 72 h; summary of the method: as §2
MDA-MB-231 = test: Cytotoxicity against human MDA-MB-231 cells assessed as reduction in cell viability measured after 48 to 72 hrs by MTT assay; type: cell-based; summary of the method: as §3
MCF7 [12] = test: Cytotoxicity against human MCF7 cells assessed as reduction in cell viability measured after 48 to 72 hrs by MTT assay; type: cell-based; summary of the method: as §3
[13] = Toxicity in nude mouse xenografted with human MCF7 cells assessed as liver edema at 22.5 to 45 mg/kg/day, ip administered for 21 days by HE staining analysis; type: organism-based; settings: in vivo, 504 h
B16 = test: Antitumour activity against mouse B16 cells assessed as cell growth inhibition measured after 72 hrs by SRB assay; type: functional, cell-based; settings: B16, 72 h; summary of the method: as §2
HUVEC [14] = test: Reduction in VEGFR expression in HUVEC at 2 to 10 uM after 48 hrs by Western blot analysis; type: functional, cell-based; settings: Homo sapiens; summary of the method: as §1
[15] = Hepatotoxicity in nude mouse xenografted with human MCF7 cells assessed as slight increase in serum alkaline phosphatase level at 22.5 to 45 mg/kg/day, ip administered for 21 days by biochemical automatic analyzer; type: toxicity, organism-based; settings: in vivo, 504 h
MCF7 [16] = test: Antimigratory activity against human MCF7 cells at 2 to 10 uM measured after 24 hrs by transwell assay; type: functional, cell-based
Summary of the method: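 Cells seeded on upper side of polycarbonate transwell filters in serum-free medium, drug at 0, 2 or 10 µM; complete serum-containing medium in lower chamber as chemoattractant. After 24 h migrated cells fixed in 4% paraformaldehyde 20 min, crystal violet stained 20 min, imaged and counted. Three independent experiments.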

[17] = Toxicity in nude mouse xenografted with human MCF7 cells assessed as effect on heart morphological changes at 22.5 to 45 mg/kg/day, ip administered for 21 days by HE staining analysis; type: organism-based; settings: in vivo, 504 h
[18] = Toxicity in nude mouse xenografted with human MCF7 cells assessed as effect on spleen morphological changes at 22.5 to 45 mg/kg/day, ip administered for 21 days by HE staining analysis; type: organism-based; settings: in vivo, 504 h
MCF7 [19] = test: Inhibition of epithelial-mesenchymal transition in human MCF7 cells assessed as increase in ZO-1 expression level at 2 to 10 uM after 48 hrs by Western blot analysis; type: functional, cell-based; summary of the method: as §5

Sequence of Focal adhesion kinase 1 (Homo sapiens) (Q05397 2-1052 limits assumed): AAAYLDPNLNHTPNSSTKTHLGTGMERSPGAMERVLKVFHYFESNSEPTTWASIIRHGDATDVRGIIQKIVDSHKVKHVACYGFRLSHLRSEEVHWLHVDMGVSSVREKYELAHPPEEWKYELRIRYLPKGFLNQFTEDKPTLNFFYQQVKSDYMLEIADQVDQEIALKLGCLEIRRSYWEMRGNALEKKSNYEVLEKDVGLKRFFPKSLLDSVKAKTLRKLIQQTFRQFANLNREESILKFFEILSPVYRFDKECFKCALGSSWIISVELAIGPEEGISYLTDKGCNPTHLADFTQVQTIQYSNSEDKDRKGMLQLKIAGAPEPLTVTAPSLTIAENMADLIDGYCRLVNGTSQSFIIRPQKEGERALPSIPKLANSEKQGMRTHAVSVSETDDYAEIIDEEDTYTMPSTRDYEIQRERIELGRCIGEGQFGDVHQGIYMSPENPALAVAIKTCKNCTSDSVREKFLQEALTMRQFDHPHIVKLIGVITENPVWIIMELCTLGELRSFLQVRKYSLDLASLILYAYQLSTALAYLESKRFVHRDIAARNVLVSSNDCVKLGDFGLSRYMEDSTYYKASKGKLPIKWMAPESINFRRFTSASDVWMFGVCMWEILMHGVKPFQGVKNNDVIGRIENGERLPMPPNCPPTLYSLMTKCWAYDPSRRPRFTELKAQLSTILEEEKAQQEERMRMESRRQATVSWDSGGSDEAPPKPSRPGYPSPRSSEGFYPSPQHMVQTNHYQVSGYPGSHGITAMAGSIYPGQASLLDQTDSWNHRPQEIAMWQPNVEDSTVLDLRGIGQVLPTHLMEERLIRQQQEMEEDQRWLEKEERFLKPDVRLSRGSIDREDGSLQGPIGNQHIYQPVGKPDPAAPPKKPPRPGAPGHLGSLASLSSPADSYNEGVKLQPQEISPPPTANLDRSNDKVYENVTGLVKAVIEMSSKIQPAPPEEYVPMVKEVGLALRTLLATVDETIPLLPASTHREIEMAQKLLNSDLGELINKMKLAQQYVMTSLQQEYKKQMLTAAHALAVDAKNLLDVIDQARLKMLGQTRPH

In the case of `COc1cc2c(cc1O)CC[C@@H]1[C@@H]2CC[C@]2(C)C(=O)/C(=C/c3ccc(Cl)cc3)C[C@@H]12`, the inhibition [1] is reported as “Active”, the Activity [2] is reported as “Non-Toxic” and the IC50 (ECa-109 cell line) is reported as 14.7 µM. For the same compound, the Activity (PC-3) was “Toxic”, the Activity [3] was “Non-Toxic” and the IC50 (SMMC-7721) was 4.3 µM. The Activity (MCF7 [4]) was “Active”, the inhibition (Chorioallantoic membrane) was “Active” and the IC50 (HEK293) was greater than 100 µM. For the same compound, the inhibition (HUVEC [5]) was “Active”, the inhibition (MCF7 [6]) was “Active” and the inhibition (MCF7 [7]) was “Active”. The Activity (HUVEC [8]) was “Toxic”, the inhibition (MCF7 [9]) was “Active” and the solubility [10] was “Soluble”. The Activity (HUVEC [11]) was “inactive”, the IC50 (MGC-803) was 14.9 µM and the IC50 (MDA-MB-231) was 78.6 µM. For the same compound, the IC50 (MCF7 [12]) was 77 µM, the Activity [13] was “Toxic” and the IC50 (B16) was 17.9 µM. For the same compound, the inhibition (HUVEC [14]) was “Active”, the Activity [15] was “Toxic” and the Activity (MCF7 [16]) was “Active”. For the same compound, the Activity [17] was “Non-Toxic”, the Activity [18] was “Non-Toxic” and the inhibition (MCF7 [19]) was “Active”.

— ChEMBL document CHEMBL4393712, “Discovery of chalcone-modified estradiol analogs as antitumour agents that Inhibit tumour angiogenesis and epithelial to mesenchymal transition” (Eur J Med Chem, 2019)
